Series [1] in a line: Compound tested for solubility measured in 3% ethanol:water or in 3% methanol:water; NS is not soluble. The series is classed as ADME. The conditions noted are these: buffer.
Series [2] addresses Nitric oxide synthase 1 (Rattus norvegicus) (UniProt P29476). In words: Neuronal subtype of Neuronal nitric oxide synthase (nNOS) activity tested on Rat Striatal neurones at the concentration of 10e-7 (M). Summed up: (§1)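 Rat striatal crude homogenate (supernatant after 1000g, 5 min) as nNOS source. L-[3H]-arginine to L-[3H]-citrulline conversion: 10 µM L-arginine plus 50 nM tracer, H4biopterin, FAD, 0.1 mM CaCl2, pH 7.6. Compounds added over 10 pM–1 mM. Started with NADPH (0.75 mM final), 30 min at 37 °C. Blank omits NADPH. Activity expressed as % of untreated samples. Three experiments in triplicate, four striata each.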

For series [3] the target is unchanged. Kind of series: Neuronal subtype of Neuronal nitric oxide synthase (nNOS) activity tested on Rat Striatal neurones at the concentration of 10e-9 (M). Summed up: as §1
The target is the same in series [4]. Kind of series: Neuronal subtype of Neuronal nitric oxide synthase (nNOS) activity tested on Rat Striatal neurones at the concentration of 10e-5 (M). Summed up:
as §1

Series [5] has the same target. In words: Neuronal subtype of Neuronal nitric oxide synthase (nNOS) activity tested on Rat Striatal neurones at the concentration of 0(M). Put shortly:
as §1

For series [6] the target is unchanged. Kind of series: Neuronal subtype of Neuronal nitric oxide synthase (nNOS) activity tested on Rat Striatal neurones at the concentration of 10e-3 (M). Put shortly: as §1
Series [7] shares this target. Kind of series: Neuronal subtype of Neuronal nitric oxide synthase (nNOS) activity tested on Rat Striatal neurones at the concentration of 10e-11 (M). Summed up:
as §1

Another series has as its target Nitric oxide synthase 1 (Rattus norvegicus, UniProt P29476). In words: 50% inhibitory concentration against Neuronal nitric oxide synthase (nNOS) activity. Put shortly: as §1

Nitric oxide synthase 1 (Rattus norvegicus), sequence (P29476 whole entry): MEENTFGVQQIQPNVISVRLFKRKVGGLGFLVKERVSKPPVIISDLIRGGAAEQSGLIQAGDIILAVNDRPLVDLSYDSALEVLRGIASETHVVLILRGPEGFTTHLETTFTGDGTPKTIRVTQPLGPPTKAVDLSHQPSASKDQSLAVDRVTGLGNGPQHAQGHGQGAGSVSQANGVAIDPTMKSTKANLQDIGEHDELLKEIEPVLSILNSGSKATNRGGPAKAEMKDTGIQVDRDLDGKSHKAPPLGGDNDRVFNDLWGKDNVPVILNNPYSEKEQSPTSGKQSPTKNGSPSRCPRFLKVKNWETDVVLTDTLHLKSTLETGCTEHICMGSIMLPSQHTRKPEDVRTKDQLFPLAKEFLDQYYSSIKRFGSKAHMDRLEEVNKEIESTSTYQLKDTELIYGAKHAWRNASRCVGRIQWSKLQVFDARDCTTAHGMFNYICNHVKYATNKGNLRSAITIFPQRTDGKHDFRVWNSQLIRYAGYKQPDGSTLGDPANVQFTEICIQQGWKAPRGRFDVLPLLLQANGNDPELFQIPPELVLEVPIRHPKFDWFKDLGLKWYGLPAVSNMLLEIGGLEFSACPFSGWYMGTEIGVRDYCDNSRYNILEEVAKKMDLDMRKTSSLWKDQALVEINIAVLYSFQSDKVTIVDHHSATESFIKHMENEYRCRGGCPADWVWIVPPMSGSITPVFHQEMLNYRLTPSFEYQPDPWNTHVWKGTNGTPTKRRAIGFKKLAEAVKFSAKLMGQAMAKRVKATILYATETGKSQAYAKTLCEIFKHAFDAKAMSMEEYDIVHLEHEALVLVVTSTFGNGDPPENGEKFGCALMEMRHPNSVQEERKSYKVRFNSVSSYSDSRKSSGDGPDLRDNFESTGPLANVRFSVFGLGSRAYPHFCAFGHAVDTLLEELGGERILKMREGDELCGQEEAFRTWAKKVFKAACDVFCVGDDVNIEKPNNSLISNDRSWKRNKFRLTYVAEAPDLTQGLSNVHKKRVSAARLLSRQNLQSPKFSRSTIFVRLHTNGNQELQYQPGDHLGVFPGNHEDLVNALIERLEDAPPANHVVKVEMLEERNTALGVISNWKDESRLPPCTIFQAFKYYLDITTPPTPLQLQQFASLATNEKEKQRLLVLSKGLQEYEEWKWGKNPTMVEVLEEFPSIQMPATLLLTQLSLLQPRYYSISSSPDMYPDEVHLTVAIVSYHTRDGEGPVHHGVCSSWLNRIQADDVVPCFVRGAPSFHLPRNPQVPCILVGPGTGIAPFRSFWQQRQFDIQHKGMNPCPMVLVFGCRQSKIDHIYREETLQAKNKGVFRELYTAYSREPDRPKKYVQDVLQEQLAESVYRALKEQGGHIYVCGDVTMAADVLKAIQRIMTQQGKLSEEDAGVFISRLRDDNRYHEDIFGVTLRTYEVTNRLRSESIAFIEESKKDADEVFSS
Nitric oxide synthase 1, sequence (P29476 whole entry): as above

On to `CCOC(=O)C(CC(=O)c1cccc(OC)c1)(NC(=O)c1ccccc1)C(=O)OCC`, for which, in series [1], the NS entry is given as “Insoluble”.
As to `CCCC(=O)NC(CC(=O)c1cc(OC)ccc1N)(C(=O)OCC)C(=O)OCC`, in series [1], the NS entry is on record as “Insoluble”.
With `COc1ccc(N(C)C)c(C(=O)CC(NC(C)=O)C(=O)O)c1` (stereo not given), the nNOS activity in series [2] came to 99.6%; in series [3], 99.9%; in series [4] it was 101%; in series [5], 100%; in series [6] it was 99%; in series [7] it was 100%.
Turning to `CCCC(=O)NC(CC(=O)c1cccc(OC)c1)C(=O)O` (stereo not given), the nNOS activity in series [2] was found to be 101%; in series [3] it was 101%; in series [4], 99.7%; in series [5] it was 100%; in series [6] it was 105%; in series [7], 99.9%.
In the case of `C/C=C/C(=O)NC(CC(=O)c1cccc(OC)c1)(C(=O)OCC)C(=O)OCC`, the NS entry in series [1] is “Insoluble”.
Same read-out and setting: the same measure for `CCCC(=O)NC(CC(=O)c1cccc(OC)c1)(C(=O)OCC)C(=O)OCC`: “Insoluble”; for `CCOC(=O)C(CC(=O)c1cccc(OC)c1)(NC(=O)C1CC1)C(=O)OCC`: “Insoluble”.
With `COc1ccc(NCc2ccccc2)c(C(=O)CC(NC(C)=O)C(=O)O)c1` (stereo not given), the nNOS activity came to 100% in series [2]; 101% in series [3]; 98.2% in series [4]; 100% in series [5]; 100% in series [6]; 101% in series [7].
The term IC50 denotes the concentration that gives 50% inhibition. Read a high IC50 as weaker potency. On to `CCCC(=O)NC(CC(=O)c1cc(OC)ccc1N)C(=O)O` (stereo not given), for which, on Nitric oxide synthase 1, the IC50 is over 1000 µM. Besides, the nNOS activity in series [2] was determined as 77.3%; in series [3], 82.1%; in series [4], 67.4%; in series [5], 100%; in series [6], 55%; in series [7], 85.8%.
As for `CCOC(=O)C(CC(=O)c1cc(OC)ccc1N(C)C)(NC(C)=O)C(=O)OCC`, the NS entry in series [1] is “Insoluble”.
`CCOC(=O)C(CC(=O)c1cccc([N+](=O)[O-])c1)(NC(=O)CC)C(=O)OCC`: the NS entry in series [1] is reported as “Insoluble”.
Turning to `CCOC(=O)C(CC(=O)c1cc(OC)ccc1NCc1ccccc1)(NC(C)=O)C(=O)OCC`, the NS result in series [1] was “Insoluble”.
As for `CCCC(=O)NC(CCC(=O)c1ccccc1)(C(=O)OCC)C(=O)OCC`, the NS entry in series [1] is given as “Insoluble”.
In the case of `COc1ccc(N)c(C(=O)CC(NC(C)=O)C(=O)O)c1` (stereo not given) [KYNURENIN], the IC50 against Nitric oxide synthase 1 stood at 41 µM. In addition, the nNOS activity turned out to be 65.8% in series [2]; 73.4% in series [3]; 64% in series [4]; 100% in series [5]; 31.5% in series [6]; 78.6% in series [7].
Take `COc1cccc(C(=O)CC(NC(C)=O)C(=O)O)c1` (stereo not given): the nNOS activity in series [2] was 87.2%; in series [3], 100%; in series [4] it was 103%; in series [5] it was 100%; in series [6], 95.7%; in series [7] it was 92.7%.
Regarding `CCOC(=O)C(CC(=O)c1cccc(OC)c1)(NC(=O)C1CCCCC1)C(=O)OCC`, the NS entry in series [1] was “Insoluble”.
`CCCC(=O)NC(C(=O)OCC)(C(=O)OCC)C(C)C(=O)c1ccccc1` (stereo not given): the NS result in series [1] is given as “Insoluble”.
For the compound `CCOC(=O)C(CC(=O)c1cccc([N+](=O)[O-])c1)(NC(C)=O)C(=O)OCC`, the NS entry in series [1] was “Insoluble”.
